Numbering of substitutions follows the chain as printed. Where no end group is shown, it is not given here.
Tests used:
HTRA1 (human) = HTRA1 (human) (UniProt Q92743); experiment: ITC
HTRA1 [1] = experiment: Soluble tau digest with HTRA1; assay type: biochemical, human; settings: SDS-PAGE; for activation of HTRA1 by CAPN2: 0.5 µM HTRA1, 5 µM tau, 50 mM Tris pH 8.0, 37 °C, CAPN2 titration
tau fibrils [2] = experiment: Proteolysis of tau fibrils; assay type: biochemical; settings: 2.5 µM tau fibrils, 2.5 µM HTRA1/HTRA1-CAPN2, 37 °C, 50 mM Tris HCl pH 8
HTRA1ΔPDZ = experiment: Soluble tau digest with HTRA1ΔPDZ; assay type: biochemical, human; settings: 50 µM peptide, 0.5 µM protease, 5 µM tau, 50 mM Tris pH 8.0, 37 °C; SDS-PAGE
Procedure, shortened: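 Soluble tau (5 µM) digested by 0.5 µM protease (HTRA1ΔPDZ run alongside full-length HTRA1) in 50 mM Tris pH 8.0 at 37 °C. Peptides derived from the CAPN2 C terminus were added at 50 µM, with a no-peptide control. Samples were taken at several time points and tau cleavage was followed by SDS-PAGE.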

HTRA1 Lys305Ala = experiment: Tau digest with loop L3 mutant Lys305Ala; assay type: biochemical, human; settings: 50 µM peptide
Procedure, shortened: (§1)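 HTRA1 loop L3 point mutants were assayed by tau digestion, with or without 50 µM test peptides derived from the CAPN2 C terminus, to measure mutant activity.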

HTRA1 Asn311Ala = experiment: Tau digest with loop L3 mutant Asn311Ala; assay type: biochemical, human; settings: 50 µM peptide
Procedure, shortened: as §1

HTRA2 = experiment: Tau digest with HTRA2; assay type: biochemical, human; settings: 0.5 µM HTRA2, 5 µM tau, 50 µM peptide, 50 mM Tris pH 8.0, 37 °C
HTRA3 = experiment: Tau digest with HTRA3; assay type: biochemical, human; settings: 0.5 µM HTRA3, 5 µM tau, 50 µM peptide, 50 mM Tris pH 8.0, 37 °C
HTRA1 [3] = experiment: ITC of HTRA1SA and CAPN2CA; assay type: binding, human; settings: 500 µM HTRA1SA in syringe titrated to 10 µM CAPN2CA, 50 mM bicine, 150 mM NaCl pH 9.0, 37 °C
tau fibrils [4] = experiment: Sedimentation assay of tau fibrils; assay type: biochemical; settings: no Ca^2+, ultracentrifugation
Procedure, shortened: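 Tau fibrils were incubated with HTRA1SA alone, the HTRA1SA–CAPN2 complex, CAPN2 alone, or no protein, then ultracentrifuged. Total sample taken before centrifugation, pellet and supernatant fractions were resolved by SDS-PAGE and stained with Coomassie.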

HTRA1 (HEK293 cells) = experiment: Coimmunoprecipitation of HTRA1 with CAPN2; assay type: cell-based, human; settings: HEK293 lysates; Strep or Myc beads; n = 3
tau = experiment: Soluble tau digest with CAPN2 alone; assay type: biochemical; settings: buffers without Ca^2+
Procedure, shortened: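 5 µM soluble tau was incubated with 0.5 µM CAPN2 in 50 mM Tris HCl, pH 8, at 37 °C. Aliquots were withdrawn at set time points and analysed by SDS-PAGE.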

tau fibrils [5] = settings: in the presence of Ca^2+; cited from earlier work

Molecule: CFD peptide, carboxyl terminus of complement factor D
- Kd (HTRA1 (human)): 4 µM

Molecule: HTRA1–CAPN2 complexes: hetero-oligomeric complex consisting of the cysteine protease calpain 2 (CAPN2) and HTRA1
- degradation of soluble tau (HTRA1 [1]; 5 µM tau, 0.5 µM HTRA1, 0.5 µM CAPN2, 37 °C, 50 mM Tris HCl pH 8): degradation of soluble tau was improved
- proteolysis of tau fibrils (tau fibrils [2]): a slight decrease of HTRA1 activity

Molecule: LISWLCFSVL
- activation of HTRA1ΔPDZ by peptides (HTRA1ΔPDZ): not activated

Molecule: LISWLSDSEL
- activation of HTRA1ΔPDZ by peptides (HTRA1ΔPDZ): activated wild-type but not HTRA1ΔPDZ

Molecule: LISWLSFSDL
- activation of HTRA1 Lys305Ala (HTRA1 Lys305Ala): still allowed activation
- activation of HTRA1 Asn311Ala (HTRA1 Asn311Ala): still allowed activation
- effect on HTRA2 activity (HTRA2): HTRA2 weakly
- effect on HTRA3 activity (HTRA3): activated HTRA3 strongly

B1: CCNH peptide, carboxyl terminus of cyclin H (peptide)
peptide: EWTDDDLVESL
modifications: not fully specified
- Kd (HTRA1 (human)): 40 µM

B2: CAPN2: CAPN2 heterodimer consists of a cysteine protease and a regulatory subunit (protein, UniProt P17655 20-700; P04632 1-268, looked up)
Calpain-2 catalytic subunit: SHDRAIKYLNQDYEALRNECLEAGTLFQDPSFPAIPSALGFKELGPYSSKTRGIEWKRPTEICADPQFIIGGATRTDICQGALGDCWLLAAIASLTLNEEILARVVPLNQSFQENYAGIFHFQFWQYGEWVEVVVDDRLPTKDGELLFVHSAEGSEFWSALLEKAYAKINGCYEALSGGATTEGFEDFTGGIAEWYELKKPPPNLFKIIQKALQKGSLLGCSIDITSAADSEAITFQKLVKGHAYSVTGAEEVESNGSLQKLIRIRNPWGEVEWTGRWNDNCPSWNTIDPEERERLTRRHEDGEFWMSFSDFLRHYSRLEICNLTPDTLTSDTYKKWKLTKMDGNWRRGSTAGGCRNYPNTFWMNPQYLIKLEEEDEDEEDGESGCTFLVGLIQKHRRRQRKMGEDMHTIGFGIYEVPEELSGQTNIHLSKNFFLTNRARERSDTFINLREVLNRFKLPPGEYILVPSTFEPNKDGDFCIRVFSEKKADYQAVDDEIEANLEEFDISEDDIDDGFRRLFAQLAGEDAEISAFELQTILRRVLAKRQDIKSDGFSIETCKIMVDMLDSDGSGKLGLKEFYILWTKIQKYQKIYREIDVDRSGTMNSYEMRKALEEAGFKMPCQLHQVIVARFADDQLIIDFDNFVRCLVRLETLFKIFKQLDPENTGTIELDLISWLCFSVL
Calpain small subunit 1: MFLVNSFLKGGGGGGGGGGGLGGGLGNVLGGLISGAGGGGGGGGGGGGGGGGGGGGTAMRILGGVISAISEAAAQYNPEPPPPRTHYSNIEANESEEVRQFRRLFAQLAGDDMEVSATELMNILNKVVTRHPDLKTDGFGIDTCRSMVAVMDSDTTGKLGFEEFKYLWNNIKRWQAIYKQFDTDRSGTICSSELPGAFEAAGFHLNEHLYNMIIRRYSDESGNMDFDNFISCLVRLDAMFRAFKSLDKDGTGQIQVNIQEWLQLTMYS
- Kd (HTRA1 [3]): 4 µM
- activation of HTRA1 by CAPN2 (HTRA1 [1]): improved activation of HTRA1 by CAPN2 compared to the isolated C-terminal decapeptide
- tau fibril dissociation (solubilization) (tau fibrils [4]; equimolar amounts, SDS-PAGE and Coomassie): Partial fibril dissociation
- co-sedimentation with tau fibrils (tau fibrils [4]): co-sedimentation of CAPN2 and fibrils
- coimmunoprecipitation with HTRA1 (HTRA1 (HEK293 cells)): complex formation was supported by coimmunoprecipitations
- digestion of tau by CAPN2 (tau): does not digest tau
- proteolysis of tau fibrils by CAPN2 (tau fibrils [5]): proteolyzes fibrils

B3: CAPN2CA (protein)
chain 1: B2 Calpain-2 catalytic subunit with C86A
chain 2: B2 Calpain small subunit 1
- activation of HTRA1 by CAPN2 (HTRA1 [1]): dose-dependent activation of HTRA1

From article PMC9168489 (Proceedings of the National Academy of Sciences of the …, 2022)
